# Measurements reported in ChEMBL document CHEMBL1681731, “Synthesis, in vitro anti-inflammatory and cytotoxic evaluation, and mechanism of action studies of 1-benzoyl-β-carboline and 1-benzoyl-3-carboxy-β-carboline derivatives” (Bioorg Med Chem, 2011).
# pEC50, pIC50: −log10 of the molar value. Activity calls are given as the source filed them. No cut-off for these calls is given here.
# Experiments:
# DU-145 = experiment: Cytotoxicity activity against human DU145 cells assessed as growth inhibition at 10 ug/ml after 72 hrs sulforhodamine B assay; format: functional; conditions: DU-145, 72 h
# In short: (§1)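 Cells kept in RPMI-1640/10% FBS with antibiotics at 37 °C, 5% CO2. Trypsinized cells seeded and given compound from DMSO-diluted stock. Incubated 72 h, then fixed with 10% TCA. Stained 10 min with 0.4% sulforhodamine B in 1% HOAc, washed, dye dissolved in 10 mM Trizma. A515 read; growth relative to net protein increase of controls.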
# [1] = Cytotoxicity activity against human KBVIN cells assessed as growth inhibition at 10 ug/ml after 72 hrs sulforhodamine B assay; format: functional; in short: as §1
# RAW264.7 [2] = experiment: Antiinflammatory activity against mouse RAW264.7 cells assessed as reduction of lipopolysaccharide/interferon-gamma induced PGE2 production at 1 uM by EIA; format: functional
# In short: (§2)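 RAW 264.7 macrophages (passages 9–20) stimulated with LPS/IFN-γ; compound tested at 1, 3 and 10 µM. Supernatant PGE2 measured by competitive EIA: anti-PGE2 antibody plus peroxidase-PGE2 tracer, 1 h RT; TMB/H2O2 30 min; H2SO4 stop; A450. Results given as % inhibition.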
# A549 = experiment: Cytotoxicity activity against human A549 cells assessed as growth inhibition at 10 ug/ml after 72 hrs sulforhodamine B assay; format: functional; conditions: A549, 72 h; in short: as §1
# [3] = Antiinflammatory activity against human neutrophil assessed as inhibition of N-formyl-l-methionyl phenylalanine/cytochalasin B-induced superoxide anion generation by spectrophotometry; format: functional, cell-based
# In short: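 Ferricytochrome c (0.5 mg/mL) reduction, SOD-inhibitable, with 1 mM Ca2+. Neutrophils (6 × 10^5 cells/mL) equilibrated 2 min at 37 °C, then drug or 0.1% DMSO for 5 min. Cytochalasin B 1 µg/mL preincubation, then 100 nM FMLP for 3 min. A550 monitored continuously with stirring. IC50 computed; mean ± SEM, n = 3.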
# [4] = Antiinflammatory activity against human neutrophil assessed as inhibition of N-formyl-l-methionyl phenylalanine/cytochalasin B-induced elastase release; format: functional, cell-based
# In short: (§3)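 Neutrophils (6 × 10^5/mL) supplemented with 100 µM MeO-Suc-Ala-Ala-Pro-Val-p-nitroanilide, equilibrated 2 min at 37 °C, then given drug or 0.1% DMSO vehicle for 5 min. Activated with 100 nM FMLP plus 0.5 µg/mL cytochalasin B. Absorbance at 405 nm followed continuously. Release expressed as percent of drug-free activated control. IC50 computed; mean ± SEM, n = 3.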
# [5] = Antiinflammatory activity against mouse […] cells assessed as inhibition of lipopolysaccharide/interferon-gamma induced nitric oxide production; format: functional, cell-based; conditions: Mus musculus; read-out: EC50
# In short: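 RAW 264.7 cells in DMEM/10% FCS, passages 9–20. Nitrite induced by LPS (1 µg/mL) plus IFN-γ (50 U/mL) for 18 h with or without compound. Griess reagent (1% sulfanilamide, 0.1% naphthylenediamine in 5% H3PO4) read at OD550. EC50 calculated.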
# RAW264.7 [6] = experiment: Antiinflammatory activity against mouse RAW264.7 cells assessed as reduction of lipopolysaccharide/interferon-gamma induced PGE2 production at 10 uM after 18 hrs; format: functional; conditions: RAW264.7, 18 h; in short: as §2
# KB = experiment: Cytotoxicity activity against human KB cells assessed as growth inhibition at 10 ug/ml after 72 hrs sulforhodamine B assay; format: functional; in short: as §1
# RAW264.7 [7] = experiment: Antiinflammatory activity against mouse RAW264.7 cells assessed as reduction of lipopolysaccharide/interferon-gamma induced PGE2 production at 3 uM after 18 hrs; format: functional; conditions: RAW264.7, 18 h; in short: as §2
# Mus musculus = organism: Mus musculus; experiment: (§4) Cytotoxicity against mouse […] cells by MTT assay; format: functional
# In short: (§5)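 Viability of RAW 264.7 cells taken as mitochondrial reduction of MTT to formazan. Formazan read at OD550.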
# Neutrophil [8] = experiment: Antiinflammatory activity against human neutrophil assessed as inhibition of N-formyl-l-methionyl phenylalanine-induced phosphorylation of JNK by Western blot analysis; format: functional, cell-based
# In short: (§6)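 Neutrophils given drug for 5 min at 37 °C, then FMLP (0.1 µM) for 0.5 min. Stopped on ice and centrifuged at 4 °C. Pellets lysed in HEPES pH 7.4 Triton buffer with phosphatase and protease inhibitors; 14,000 g 20 min spin. Lysate proteins run on 12% SDS-PAGE, immunoblotted, detected by ECL.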
# RAW264.7 [9] = experiment: Inhibition of lipopolysaccharide/interferon gamma-induced iNOS expression in mouse RAW264.7 cells by Western blot analysis; format: functional, cell-based
# In short: (§7)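 RAW 264.7 cells lysed in ice-cold RIPA buffer (25 mM Tris–HCl pH 7.2, SDS, Triton, deoxycholate, protease/phosphatase inhibitors). Protein assayed, run on 7.5% SDS-PAGE and transferred to nitrocellulose. Probed for iNOS or COX2 with HRP-anti-IgG secondary, detected by ECL. Blot re-probed for α-tubulin.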
# Neutrophil [10] = experiment: Antiinflammatory activity against human neutrophil assessed as inhibition of N-formyl-l-methionyl phenylalanine-induced phosphorylation of AKT by Western blot analysis; format: functional, cell-based; in short: as §6
# RAW264.7 [11] = experiment: Inhibition of lipopolysaccharide/interferon gamma-induced COX2 expression in mouse RAW264.7 cells by Western blot analysis; format: functional, cell-based; in short: as §7
# [12] = tested on: Radical scavenging activity; experiment: Antioxidant activity assessed as residual DPPH radical scavenging activity; format: functional
# [13] = as §4; format: functional; in short: as §5
# [14] = Therapeutic index, ratio of CC50 for mouse […] cells to EC50 for inhibition of lipopolysaccharide/interferon-gamma induced nitric oxide production in mouse […] cells; format: cell-based; conditions: read-out: TI
# [15] = Antiinflammatory activity against cytochalasin B pretreated human neutrophil assessed as inhibition of elastase release; format: functional; in short: as §3
Structure (SMILES),pIC50 [3],pIC50 [4],pEC50 [5],GI50 (DU-145),GI50 [1],inhibition at 1 µM (RAW264.7 [2]),GI50 (A549),inhibition at 10 µM (RAW264.7 [6]),GI50 (KB),inhibition at 3 µM (RAW264.7 [7]),CC50 (Mus musculus),inhibition (Neutrophil [8]),Activity (RAW264.7 [9]),inhibition (Neutrophil [10]),Activity (RAW264.7 [11]),Activity [12],CC50 [13],selectivity ratio [14],INH [15]
CC(=O)c1nc(C(=O)O)cc2c1[nH]c1ccccc12,< 4.52,< 4.52,6.60,> 40 µM,> 40 µM,0%,> 40 µM,0%,> 40 µM,0%,Non-toxic,–,–,–,–,–,–,–,–
O=C(O)c1cc2c([nH]c3ccccc32)c(C(=O)c2ccccc2)n1,4.75,4.87,5.44,> 40 µM,> 40 µM,0%,> 40 µM,90%,> 40 µM,12%,–,–,–,–,–,inactive,564 µM,155,–
Cc1ccc(C(O)c2nccc3c2[nH]c2ccccc23)cc1 (stereo not given),< 4.52,< 4.52,5.31,13.8 µM,9.29 µM,15%,26.6 µM,–,20.6 µM,29%,Non-toxic,–,–,–,–,–,–,> 100,–
O=C(O)c1cc2c([nH]c3ccccc32)c(C(=O)c2ccccc2[N+](=O)[O-])n1,4.75,4.88,5.54,> 40 µM,> 40 µM,0%,> 40 µM,100%,> 40 µM,97%,–,–,–,–,–,inactive,12.8 µM,4,–
Cc1cccc(C(=O)c2nccc3c2[nH]c2ccccc23)c1,< 4.52,< 4.52,6.70,> 40 µM,> 40 µM,97%,> 40 µM,–,> 40 µM,100%,–,–,Active,–,Active,–,23.7 µM,120,–
COc1cccc(C(=O)c2nccc3c2[nH]c2ccccc23)c1,< 4.52,–,5.53,> 40 µM,> 40 µM,0%,> 40 µM,98%,> 40 µM,71%,–,–,–,–,–,–,16.3 µM,6,13.2 µM
COc1ccc(C(=O)c2nc(C(=O)O)cc3c2[nH]c2ccccc23)cc1,4.79,4.98,6.64,> 40 µM,> 40 µM,28%,> 40 µM,–,> 40 µM,98%,–,–,–,–,–,inactive,43.1 µM,187,–

# The next molecules have a higher pIC50 [3] than those just listed; values first:
pIC50 [3],pIC50 [4],pEC50 [5],Structure (SMILES),GI50 (DU-145),GI50 [1],inhibition at 1 µM (RAW264.7 [2]),GI50 (A549),inhibition at 10 µM (RAW264.7 [6]),GI50 (KB),inhibition at 3 µM (RAW264.7 [7]),CC50 (Mus musculus),inhibition (Neutrophil [8]),Activity (RAW264.7 [9]),inhibition (Neutrophil [10]),Activity (RAW264.7 [11]),Activity [12],CC50 [13],selectivity ratio [14],INH [15]
5.30,< 4.52,5.18,CC(=O)c1nccc2c1[nH]c1ccccc12,> 40 µM,> 40 µM,0%,> 40 µM,59%,> 40 µM,0%,Non-toxic,–,–,–,–,–,–,–,–
5.69,5.56,6.24,O=C(O)c1cc2c([nH]c3ccccc32)c(C(=O)c2cccc(Br)c2)n1,> 40 µM,> 40 µM,100%,> 40 µM,–,> 40 µM,100%,–,Active,Active,Active,Active,inactive,29.4 µM,51,–
5.27,4.83,5.59,Cc1ccccc1C(=O)c1nc(C(=O)O)cc2c1[nH]c1ccccc12,> 40 µM,> 40 µM,0%,> 40 µM,100%,> 40 µM,82%,–,–,–,–,–,inactive,–,> 2000,–
5.18,5.21,5.53,O=C(O)c1cc2c([nH]c3ccccc32)c(C(=O)c2ccc([N+](=O)[O-])cc2)n1,> 40 µM,> 40 µM,0%,> 40 µM,100%,> 40 µM,92%,–,–,–,–,–,inactive,15 µM,5,–
5.27,5.51,5.16,O=C(O)c1cc2c([nH]c3ccccc32)c(C(=O)c2ccccc2Br)n1,> 40 µM,> 40 µM,0%,> 40 µM,96%,> 40 µM,78%,–,–,–,–,–,inactive,524 µM,75,–
